Data set [1] has as its system Rattus norvegicus. The data set can be described thus: Uterotrophic activity in ovariectomized weaned Sprague-Dawley rat assessed as uterine weight at 10 mg/kg/day measured after 3 days (reference value: 100 +/- 15%). Type of data set: ADME, organism-based, Uterus. To be noted: in vivo, 72 h. The method in brief: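 Weaned rats were ovariectomized and left untreated for 3 days. They were then dosed for 3 days with 17-ethinylestradiol 10 µg/kg/day or test compound 10 mg/kg/day, with 1% CMC as the vehicle control. Rats were then killed and the uterus removed, trimmed and weighed. Results are % of control uterine weight, mean ± SD; N = 7; Student's t test.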

Data set [2] deals with Rattus norvegicus. Nature of the data set: Toxicity in Sprague-Dawley rat assessed as increase in body weight at 50 mg/kg/day administered for 16 days measured on day 16 post last dose (reference value: 195 +/- 16%). It is filed as organism-based. To be noted: in vivo, 384 h.

`CCCCCCCCCCCCCCC(C)=O`: the Activity was determined as 64% in the data set with Rattus norvegicus [1] and 226% with Rattus norvegicus [2].

The values above are taken from ChEMBL document CHEMBL3272112, “Cycloalkanones. 8. Hypocholesterolemic activity of long-chain ketones related to pentadecanone” (J Med Chem, 1976).
